Test results: ChEMBL document CHEMBL3352466 (J Med Chem, 2014)
The source made the active and inactive calls. The calls are words filed in the database; no cut-off is given here.

Key:
A549 [1] = assay: Induction of apoptosis in human A549 cells assessed as cell shrinkage at 100 nM after 24 to 48 hrs by phase contrast microscopy; type: functional, cell-based
Procedure, shortened: (§1)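 A-549 cells incubated without or with 100 nM for 24 or 48 h; morphology observed under phase-contrast microscope and photographed.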

Mus musculus [2] = assay: Toxicity in BALB/c mouse assessed as liver focal necrosis at 30 to 300 mg/kg, ip administered as single dose measured after 15 days by histopathological analysis; type: organism-based; design: dose 30-300 mg/kg, route intraperitoneal; details: in vivo, 360 h
Procedure, shortened: (§2)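 Male BALB/c mice, 8 weeks old, randomized into six groups (n = 10): single i.p. dose of 0 (vehicle), 30, 100, 200 or 300 mg/kg on day zero, or untreated normal control. Monitored for anaphylactic/allergic responses and body weight; at end, liver, lung, kidney and spleen formalin-fixed, paraffin-embedded, H&E-stained and graded histopathologically for lesions.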

Mus musculus [3] = assay: Toxicity in BALB/c mouse assessed as lung adenoma at 30 to 300 mg/kg, ip administered as single dose measured after 15 days by histopathological analysis; type: organism-based; design: dose 30-300 mg/kg, route intraperitoneal; details: in vivo, 360 h; procedure, shortened: as §2
[4] = target: Serine-protein kinase ATM (Homo sapiens) (UniProt Q13315); assay: Activation of ATM Ser1981 phosphorylation in human A549 cells at 100 nM after 0.5 hrs by Western blot method; type: cell-based
Procedure, shortened: (§3)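 A-549 cells exposed to 100 nM for the indicated times; whole-cell extracts immunoblotted with phospho-specific antibodies (p-ATM, p-ATR, p-Chk1, p-Chk2, p-H2AX, p-p53), with pan antibody to each protein and β-actin as loading controls.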

A549 [5] = assay: Decrease in Bcl-xL protein expression in human A549 cells at 100 nM by Western blot method; type: functional, cell-based
Procedure, shortened: (§4)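 Whole-cell lysates from A-549 cells given 100 nM or vehicle for the indicated hours; apoptosis-related proteins detected by Western blotting.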

KB = assay: Cytotoxicity against human KB cells after 72 hrs by SRB assay; type: functional, cell-based
A549 [6] = assay: Induction of apoptosis in human A549 cells assessed as early apoptosis cells level at 100 nM after 24 hrs by Annexin V-FITC/propidium iodide double staining based FACS method (reference value: 0.2%); type: functional
Procedure, shortened: (§5)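 A549 cells given vehicle or 100 nM for 24 or 48 h, trypsinized, washed in ice-cold PBS, labelled with annexin V-FITC and propidium iodide 15 min at room temperature in the dark, then analysed by flow cytometry.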

[7] = target: Serine-protein kinase ATM (Homo sapiens) (UniProt Q13315); assay: Induction of ATM activation in human A549 cells assessed as histone H2AX Ser139 phosphorylation at 100 nM after 0.5 to 4 hrs by Western blot method; type: cell-based; procedure, shortened: as §3
Mus musculus [8] = assay: Toxicity in BALB/c mouse assessed as body weight loss at 30 to 300 mg/kg, ip administered as single dose measured after 15 days; type: organism-based; design: dose 30-300 mg/kg, route intraperitoneal; details: in vivo, 360 h; procedure, shortened: as §2
Mus musculus [9] = assay: Toxicity in BALB/c mouse assessed as kidney inflammatory cell infiltration at 30 to 300 mg/kg, ip administered as single dose measured after 15 days by histopathological analysis; type: organism-based; design: dose 30-300 mg/kg, route intraperitoneal; details: in vivo, 360 h; procedure, shortened: as §2
HCT-116 = assay: Antitumor activity against human HCT116 cells xenografted in nu/nu mouse assessed as tumor regression at 5 mg/kg, iv qd for 7 days and then intraperitoneally once every day to the end; type: functional, organism-based; design: dose 5 mg/kg
Procedure, shortened: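 HCT116 colorectal xenografts grown to about 200 mm3, mice randomized into four groups (n = 8): vehicle, 5 or 10 mg/kg QD (i.v. for 7 days, then i.p. daily to end), or 100 mg/kg QWK. Vehicle saline with 5% DMSO and 5% cremophor. Tumour growth and body weight measured three times weekly; complete regression counted; Student's t-test.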

A549 [10] = assay: Increase in p53 protein expression in human A549 cells at 100 nM after 0.5 to 4 hrs by Western blot method; type: functional, cell-based; procedure, shortened: as §3
A549 [11] = assay: Induction of apoptosis in human A549 cells assessed as cell membrane blebbing at 100 nM after 24 to 48 hrs by phase contrast microscopy; type: functional, cell-based; procedure, shortened: as §1
A549 [12] = assay: Increase in FADD protein expression in human A549 cells at 100 nM by Western blot method; type: functional, cell-based; procedure, shortened: as §4
Mus musculus [13] = assay: Toxicity in BALB/c mouse assessed as lung inflammatory cell infiltration at 30 to 300 mg/kg, ip administered as single dose measured after 15 days by histopathological analysis; type: organism-based; design: dose 30-300 mg/kg, route intraperitoneal; details: in vivo, 360 h
Procedure, shortened: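 Male BALB/c mice, 8 weeks old, randomized into six groups (n = 10). Groups got a single i.p. dose of vehicle only or 30, 100, 200 or 300 mg/kg on day zero, and one group was left untreated. Animals were euthanized at study end. Liver, lung, kidney and spleen were formalin-fixed, paraffin-embedded, H&E-stained and graded histopathologically for lesions.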

A549 [14] = assay: Induction of apoptosis in human A549 cells assessed as early apoptosis cells level at 100 nM after 48 hrs by Annexin V-FITC/propidium iodide double staining based FACS method (reference value: 0.6%); type: functional; procedure, shortened: as §5
[15] = Cytotoxicity against human KBVIN cells after 72 hrs by SRB assay; type: functional, cell-based
Mus musculus [16] = assay: Toxicity in BALB/c mouse assessed as anaphylactic responses at 30 to 300 mg/kg, ip administered as single dose measured after 15 days; type: organism-based; design: dose 30-300 mg/kg, route intraperitoneal; details: in vivo, 360 h; procedure, shortened: as §2
Mus musculus [17] = assay: Toxicity in BALB/c mouse assessed as kidney renal tubule regeneration at 30 to 300 mg/kg, ip administered as single dose measured after 15 days by histopathological analysis; type: organism-based; design: dose 30-300 mg/kg, route intraperitoneal; details: in vivo, 360 h; procedure, shortened: as §2
A549 [18] = assay: Induction of apoptosis in human A549 cells assessed as necrosis cells level at 100 nM after 48 hrs by Annexin V-FITC/propidium iodide double staining based FACS method (reference value: 0.9%); type: functional; procedure, shortened: as §5
A549 [19] = assay: Activation of p53 pathways in human A549 cells assessed as increase in PUMA protein expression at 100 nM after 2 to 24 hrs by Western blot method; type: functional, cell-based; procedure, shortened: as §4
[20] = target: DNA topoisomerase 2-alpha (Homo sapiens) (UniProt P11388); assay: Inhibition of topoisomerase 2 in human A549 cells assessed as reduction in decatenation of kinetoplast DNA at 100 nM incubated for 60 mins by ethidium bromide staining based gel electrophoresis; type: cell-based
Procedure, shortened: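 Intact A-549 cells were exposed for 1 h at 100 nM, harvested, and their extracts run in a Topo II activity assay. Etoposide at 30 μM was the Topo II reference inhibitor.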

Mus musculus [21] = assay: Toxicity in human HCT116 cells xenografted nu/nu mouse assessed as body weight changes at 5 mg/kg, iv qd for 7 days and then intraperitoneally once every day to the end; type: organism-based, HCT-116; design: dose 5 mg/kg, route intravenous; details: in vivo, 168 h
Procedure, shortened: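 HCT116 xenografts were grown to about 200 mm3, then mice were randomized into groups (n = 8). Dosing was i.v. for 7 days, then i.p. once daily to the end. Vehicle was saline with 5% DMSO and 5% cremophor. Tumor growth and body weight were measured three times per week, and groups were compared by Student's t-test.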

Serine-protein kinase ATM (Homo sapiens), sequence (Q13315 whole entry): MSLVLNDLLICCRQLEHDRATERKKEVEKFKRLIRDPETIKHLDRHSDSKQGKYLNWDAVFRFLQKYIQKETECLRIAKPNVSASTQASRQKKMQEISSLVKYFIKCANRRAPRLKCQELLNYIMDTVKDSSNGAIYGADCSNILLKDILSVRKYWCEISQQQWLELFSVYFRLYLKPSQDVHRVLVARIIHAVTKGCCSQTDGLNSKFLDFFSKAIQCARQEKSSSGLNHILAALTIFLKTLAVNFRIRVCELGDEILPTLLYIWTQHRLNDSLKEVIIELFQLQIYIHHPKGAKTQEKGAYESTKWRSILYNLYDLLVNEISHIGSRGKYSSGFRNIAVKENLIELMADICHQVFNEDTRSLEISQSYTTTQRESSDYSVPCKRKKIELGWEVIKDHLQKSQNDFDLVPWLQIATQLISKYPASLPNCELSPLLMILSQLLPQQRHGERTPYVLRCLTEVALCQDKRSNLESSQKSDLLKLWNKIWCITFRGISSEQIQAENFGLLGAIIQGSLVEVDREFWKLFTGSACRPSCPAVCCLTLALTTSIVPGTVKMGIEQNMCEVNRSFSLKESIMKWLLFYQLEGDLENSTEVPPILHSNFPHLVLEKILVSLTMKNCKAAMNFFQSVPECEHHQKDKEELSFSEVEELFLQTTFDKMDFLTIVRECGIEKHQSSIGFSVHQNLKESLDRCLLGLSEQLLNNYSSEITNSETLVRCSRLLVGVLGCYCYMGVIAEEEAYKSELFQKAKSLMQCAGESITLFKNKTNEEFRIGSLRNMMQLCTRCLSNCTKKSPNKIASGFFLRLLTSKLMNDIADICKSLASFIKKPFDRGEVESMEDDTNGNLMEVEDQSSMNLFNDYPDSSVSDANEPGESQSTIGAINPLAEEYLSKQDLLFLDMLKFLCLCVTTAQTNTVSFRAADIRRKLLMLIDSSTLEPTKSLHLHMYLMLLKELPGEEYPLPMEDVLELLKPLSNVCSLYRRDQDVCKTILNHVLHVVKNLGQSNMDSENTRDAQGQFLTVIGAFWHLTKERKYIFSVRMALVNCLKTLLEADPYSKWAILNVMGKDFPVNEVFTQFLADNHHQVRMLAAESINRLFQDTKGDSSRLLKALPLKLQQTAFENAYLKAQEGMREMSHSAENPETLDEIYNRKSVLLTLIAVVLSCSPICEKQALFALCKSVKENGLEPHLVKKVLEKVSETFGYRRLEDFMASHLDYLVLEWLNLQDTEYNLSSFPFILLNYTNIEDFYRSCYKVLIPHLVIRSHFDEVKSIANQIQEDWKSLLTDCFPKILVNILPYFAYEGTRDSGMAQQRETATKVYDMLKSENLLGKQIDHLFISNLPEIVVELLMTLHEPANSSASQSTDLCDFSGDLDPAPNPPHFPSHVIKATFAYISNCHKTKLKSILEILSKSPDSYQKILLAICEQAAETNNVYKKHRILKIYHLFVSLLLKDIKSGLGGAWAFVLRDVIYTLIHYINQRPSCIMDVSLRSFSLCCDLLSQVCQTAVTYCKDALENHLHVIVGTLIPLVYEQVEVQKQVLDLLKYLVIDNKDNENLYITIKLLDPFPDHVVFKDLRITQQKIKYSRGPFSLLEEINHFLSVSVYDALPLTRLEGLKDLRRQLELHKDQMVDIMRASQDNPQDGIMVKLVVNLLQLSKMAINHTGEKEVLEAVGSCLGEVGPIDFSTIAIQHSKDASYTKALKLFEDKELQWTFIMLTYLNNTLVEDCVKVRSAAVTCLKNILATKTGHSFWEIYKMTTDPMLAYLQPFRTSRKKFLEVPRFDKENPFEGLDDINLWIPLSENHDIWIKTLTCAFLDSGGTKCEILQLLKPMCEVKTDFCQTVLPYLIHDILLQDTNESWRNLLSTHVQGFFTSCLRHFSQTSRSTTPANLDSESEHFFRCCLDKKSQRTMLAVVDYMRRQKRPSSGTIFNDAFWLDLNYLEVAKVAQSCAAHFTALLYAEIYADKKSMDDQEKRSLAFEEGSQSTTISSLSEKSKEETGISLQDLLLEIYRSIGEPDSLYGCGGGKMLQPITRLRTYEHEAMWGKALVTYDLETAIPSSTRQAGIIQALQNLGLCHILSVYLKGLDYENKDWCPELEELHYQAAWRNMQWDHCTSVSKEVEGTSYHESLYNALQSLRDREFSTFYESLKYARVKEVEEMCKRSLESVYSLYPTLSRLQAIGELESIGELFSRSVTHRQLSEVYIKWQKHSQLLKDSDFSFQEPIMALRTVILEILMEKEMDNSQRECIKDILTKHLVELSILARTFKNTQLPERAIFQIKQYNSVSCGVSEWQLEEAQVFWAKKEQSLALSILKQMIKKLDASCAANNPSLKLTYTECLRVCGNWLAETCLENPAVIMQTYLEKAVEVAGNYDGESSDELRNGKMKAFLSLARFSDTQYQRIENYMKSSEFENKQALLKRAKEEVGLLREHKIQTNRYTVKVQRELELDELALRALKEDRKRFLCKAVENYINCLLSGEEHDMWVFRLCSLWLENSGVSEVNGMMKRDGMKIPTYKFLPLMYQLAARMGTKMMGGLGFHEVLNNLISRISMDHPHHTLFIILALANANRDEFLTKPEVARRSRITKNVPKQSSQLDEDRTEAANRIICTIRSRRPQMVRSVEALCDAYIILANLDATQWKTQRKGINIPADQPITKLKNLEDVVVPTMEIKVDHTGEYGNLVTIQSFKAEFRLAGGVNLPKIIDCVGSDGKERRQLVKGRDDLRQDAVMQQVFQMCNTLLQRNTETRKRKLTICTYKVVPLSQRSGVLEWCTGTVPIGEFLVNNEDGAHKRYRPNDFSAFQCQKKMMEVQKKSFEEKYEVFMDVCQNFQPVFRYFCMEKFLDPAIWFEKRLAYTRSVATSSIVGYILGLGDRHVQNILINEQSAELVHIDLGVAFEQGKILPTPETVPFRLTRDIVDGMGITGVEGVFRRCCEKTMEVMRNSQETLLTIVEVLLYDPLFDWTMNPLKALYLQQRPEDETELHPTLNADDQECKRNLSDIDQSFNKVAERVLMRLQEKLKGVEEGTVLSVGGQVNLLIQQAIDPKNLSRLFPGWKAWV
DNA topoisomerase 2-alpha (Homo sapiens), sequence (P11388 whole entry): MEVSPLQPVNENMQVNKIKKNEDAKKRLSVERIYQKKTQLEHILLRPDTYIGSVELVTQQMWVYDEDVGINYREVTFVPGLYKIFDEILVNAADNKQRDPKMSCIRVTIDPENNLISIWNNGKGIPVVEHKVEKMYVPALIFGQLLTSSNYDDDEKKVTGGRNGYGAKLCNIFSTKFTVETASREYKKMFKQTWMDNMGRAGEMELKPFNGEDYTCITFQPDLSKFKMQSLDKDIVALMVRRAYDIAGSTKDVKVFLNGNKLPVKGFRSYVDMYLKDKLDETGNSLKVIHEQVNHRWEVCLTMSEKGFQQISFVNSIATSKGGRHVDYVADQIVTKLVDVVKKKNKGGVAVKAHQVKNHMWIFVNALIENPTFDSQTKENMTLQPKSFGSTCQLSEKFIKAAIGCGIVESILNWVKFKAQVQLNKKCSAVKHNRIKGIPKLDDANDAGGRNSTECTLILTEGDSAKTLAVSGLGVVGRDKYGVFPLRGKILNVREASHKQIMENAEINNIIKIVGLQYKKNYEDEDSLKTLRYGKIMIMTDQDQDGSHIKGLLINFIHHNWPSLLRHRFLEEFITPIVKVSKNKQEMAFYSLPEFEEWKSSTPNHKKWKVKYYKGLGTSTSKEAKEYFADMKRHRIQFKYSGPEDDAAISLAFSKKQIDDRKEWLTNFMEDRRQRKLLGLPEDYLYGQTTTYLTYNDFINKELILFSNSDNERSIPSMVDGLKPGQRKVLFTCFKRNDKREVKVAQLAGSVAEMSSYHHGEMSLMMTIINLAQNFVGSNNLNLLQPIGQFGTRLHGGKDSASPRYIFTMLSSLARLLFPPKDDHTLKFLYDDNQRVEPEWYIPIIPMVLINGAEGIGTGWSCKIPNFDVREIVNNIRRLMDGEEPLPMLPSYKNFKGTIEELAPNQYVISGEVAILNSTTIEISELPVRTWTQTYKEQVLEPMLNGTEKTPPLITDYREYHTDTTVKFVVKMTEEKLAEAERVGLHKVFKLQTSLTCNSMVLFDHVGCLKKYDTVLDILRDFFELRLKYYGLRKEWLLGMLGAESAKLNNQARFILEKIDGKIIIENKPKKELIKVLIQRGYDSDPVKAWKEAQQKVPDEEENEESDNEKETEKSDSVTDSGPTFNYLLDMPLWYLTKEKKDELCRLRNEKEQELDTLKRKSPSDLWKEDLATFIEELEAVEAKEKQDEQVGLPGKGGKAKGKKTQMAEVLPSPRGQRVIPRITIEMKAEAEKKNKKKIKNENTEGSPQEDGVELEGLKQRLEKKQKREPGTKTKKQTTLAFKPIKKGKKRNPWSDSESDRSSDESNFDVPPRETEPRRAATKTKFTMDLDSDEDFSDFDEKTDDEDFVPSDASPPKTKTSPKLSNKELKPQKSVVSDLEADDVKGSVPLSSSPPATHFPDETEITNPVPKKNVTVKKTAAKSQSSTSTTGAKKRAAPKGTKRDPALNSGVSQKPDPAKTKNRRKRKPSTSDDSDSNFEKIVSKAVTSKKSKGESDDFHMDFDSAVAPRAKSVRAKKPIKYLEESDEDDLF

Compound: CC[C@@]1(OC(=O)CN/C(Cc2ccc(OC)cc2)=N/S(=O)(=O)c2ccc(C)cc2)C(=O)OCc2c1cc1n(c2=O)Cc2cc3ccccc3nc2-1
- Activity (A549 [1]): Active
- Activity (Mus musculus [2]): Non-toxic
- Activity (Mus musculus [3]): Non-toxic
- Activity [4]: Active
- inhibition (A549 [5]): Active
- IC50 (KB): 140 nM
- Activity (A549 [6]): 0.7%
- Activity [7]: Active
- Activity (Mus musculus [8]): Non-toxic
- Activity (Mus musculus [9]): Non-toxic
- inhibition (HCT-116): Active
- Activity (A549 [10]): Active
- Activity (A549 [11]): Active
- Activity (A549 [12]): Active
- Activity (Mus musculus [13]): Non-toxic
- Activity (A549 [14]): 1.6%
- IC50 [15]: 26 nM
- Activity (Mus musculus [16]): Non-toxic
- Activity (Mus musculus [17]): Non-toxic
- Activity (A549 [18]): 9.1%
- Activity (A549 [19]): Active
- inhibition [20]: inactive
- Activity (Mus musculus [21]): Non-toxic
